Measurements from the M2OR odorant receptor database.

What was measured:
Details in all cases: stereoisomer not certain
UniProt Q8VGC6 = target: T1, UniProt Q8VGC6
T1 sequence (whole entry): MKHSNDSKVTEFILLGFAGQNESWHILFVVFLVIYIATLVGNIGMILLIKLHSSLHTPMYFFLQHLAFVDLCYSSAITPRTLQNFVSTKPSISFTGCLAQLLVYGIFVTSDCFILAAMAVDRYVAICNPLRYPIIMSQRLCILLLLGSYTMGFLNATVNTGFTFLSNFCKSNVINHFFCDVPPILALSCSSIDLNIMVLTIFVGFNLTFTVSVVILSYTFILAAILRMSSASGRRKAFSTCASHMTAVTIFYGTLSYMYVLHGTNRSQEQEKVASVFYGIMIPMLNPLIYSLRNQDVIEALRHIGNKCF
Outline: (§1)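 Each entry records the cell line, G-protein, co-transfected protein and tags used. Methods varied with the source, often transient luciferase assays in mammalian cell lines. A receptor–molecule pair is called responsive (active) if the original authors judged its signal statistically different from baseline and non-responsive (inactive) otherwise.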

UniProt Q8VGD7 = target: T2, UniProt Q8VGD7
T2 sequence (whole entry): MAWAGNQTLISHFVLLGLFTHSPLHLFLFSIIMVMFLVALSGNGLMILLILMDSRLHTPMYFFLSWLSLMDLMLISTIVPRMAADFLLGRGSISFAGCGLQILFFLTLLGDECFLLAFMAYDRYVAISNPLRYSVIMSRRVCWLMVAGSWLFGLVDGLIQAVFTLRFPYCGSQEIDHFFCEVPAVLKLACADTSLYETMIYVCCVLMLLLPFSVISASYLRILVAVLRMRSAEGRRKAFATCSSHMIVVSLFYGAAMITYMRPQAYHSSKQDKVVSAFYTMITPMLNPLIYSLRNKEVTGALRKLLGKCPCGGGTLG
Outline: as §1

UniProt Q8VGH1 = target: T3, UniProt Q8VGH1
T3 sequence (whole entry): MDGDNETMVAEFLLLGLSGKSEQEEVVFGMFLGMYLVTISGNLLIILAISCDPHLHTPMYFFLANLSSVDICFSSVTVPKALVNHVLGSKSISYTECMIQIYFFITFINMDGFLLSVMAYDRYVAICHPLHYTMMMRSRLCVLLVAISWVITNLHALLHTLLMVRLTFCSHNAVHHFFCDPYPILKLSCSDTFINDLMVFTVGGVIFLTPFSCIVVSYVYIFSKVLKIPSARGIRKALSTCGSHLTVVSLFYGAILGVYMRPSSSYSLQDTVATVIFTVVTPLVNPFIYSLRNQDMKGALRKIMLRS
Outline: as §1

UniProt Q8VGJ1 = target: T4, UniProt Q8VGJ1
T4 sequence (whole entry): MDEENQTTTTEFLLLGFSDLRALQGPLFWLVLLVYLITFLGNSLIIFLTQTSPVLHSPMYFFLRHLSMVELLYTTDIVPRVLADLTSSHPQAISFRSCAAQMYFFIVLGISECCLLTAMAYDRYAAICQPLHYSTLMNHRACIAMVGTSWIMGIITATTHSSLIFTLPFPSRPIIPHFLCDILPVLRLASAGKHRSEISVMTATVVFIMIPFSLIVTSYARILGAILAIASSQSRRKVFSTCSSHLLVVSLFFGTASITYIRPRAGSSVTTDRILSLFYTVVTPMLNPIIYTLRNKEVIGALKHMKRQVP
Outline: as §1

UniProt Q8VGJ3 = target: T5, UniProt Q8VGJ3
T5 sequence (whole entry): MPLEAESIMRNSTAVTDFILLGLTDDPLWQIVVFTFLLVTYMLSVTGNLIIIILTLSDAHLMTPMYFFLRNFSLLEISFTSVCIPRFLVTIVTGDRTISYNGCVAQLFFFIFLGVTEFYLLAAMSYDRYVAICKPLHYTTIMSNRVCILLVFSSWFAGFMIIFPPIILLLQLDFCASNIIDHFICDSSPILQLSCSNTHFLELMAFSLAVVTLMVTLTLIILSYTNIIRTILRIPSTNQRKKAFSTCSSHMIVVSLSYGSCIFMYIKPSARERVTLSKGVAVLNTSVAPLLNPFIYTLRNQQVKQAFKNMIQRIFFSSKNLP
Outline: as §1

UniProt Q8VGJ5 = target: T6, UniProt Q8VGJ5
T6 sequence (whole entry): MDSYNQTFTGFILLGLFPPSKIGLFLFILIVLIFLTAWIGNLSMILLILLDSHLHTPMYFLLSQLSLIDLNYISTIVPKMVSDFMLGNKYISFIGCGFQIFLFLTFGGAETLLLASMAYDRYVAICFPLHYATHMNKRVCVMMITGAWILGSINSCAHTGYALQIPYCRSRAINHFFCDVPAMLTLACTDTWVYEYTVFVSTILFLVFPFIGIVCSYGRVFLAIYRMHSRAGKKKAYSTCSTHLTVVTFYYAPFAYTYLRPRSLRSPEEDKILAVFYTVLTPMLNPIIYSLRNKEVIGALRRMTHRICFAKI
Outline: as §1

UniProt Q8VGL0 = target: T7, UniProt Q8VGL0
T7 sequence (whole entry): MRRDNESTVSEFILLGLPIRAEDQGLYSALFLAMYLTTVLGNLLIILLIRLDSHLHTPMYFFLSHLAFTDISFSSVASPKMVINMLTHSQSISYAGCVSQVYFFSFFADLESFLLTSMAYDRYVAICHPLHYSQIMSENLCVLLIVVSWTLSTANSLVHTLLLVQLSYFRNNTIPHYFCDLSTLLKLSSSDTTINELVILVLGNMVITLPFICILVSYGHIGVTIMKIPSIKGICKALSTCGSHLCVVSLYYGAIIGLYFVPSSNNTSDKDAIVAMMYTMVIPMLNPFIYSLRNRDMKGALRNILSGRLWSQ
Outline: as §1

UniProt Q8VGL7 = target: T8, UniProt Q8VGL7
T8 sequence (whole entry): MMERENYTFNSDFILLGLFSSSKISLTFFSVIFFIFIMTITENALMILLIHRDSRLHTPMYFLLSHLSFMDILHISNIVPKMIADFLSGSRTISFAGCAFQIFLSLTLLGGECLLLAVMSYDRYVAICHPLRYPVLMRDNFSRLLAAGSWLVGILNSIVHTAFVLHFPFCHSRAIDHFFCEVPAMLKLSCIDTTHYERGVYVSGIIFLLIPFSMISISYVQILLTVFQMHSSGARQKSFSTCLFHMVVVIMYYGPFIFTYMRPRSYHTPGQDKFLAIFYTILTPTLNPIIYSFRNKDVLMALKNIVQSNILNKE
Outline: as §1

UniProt Q8VGM2 = target: T9, UniProt Q8VGM2
T9 sequence (whole entry): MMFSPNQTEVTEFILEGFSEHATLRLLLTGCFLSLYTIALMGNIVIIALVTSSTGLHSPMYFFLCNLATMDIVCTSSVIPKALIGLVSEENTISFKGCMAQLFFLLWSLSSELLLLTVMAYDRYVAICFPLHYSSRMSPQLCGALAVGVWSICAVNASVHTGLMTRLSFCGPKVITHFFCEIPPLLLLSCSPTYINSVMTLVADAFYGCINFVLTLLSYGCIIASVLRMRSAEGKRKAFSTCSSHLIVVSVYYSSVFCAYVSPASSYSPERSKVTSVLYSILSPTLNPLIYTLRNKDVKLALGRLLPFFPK
Outline: as §1

UniProt Q8VGP6 = target: T10, UniProt Q8VGP6
T10 sequence (whole entry): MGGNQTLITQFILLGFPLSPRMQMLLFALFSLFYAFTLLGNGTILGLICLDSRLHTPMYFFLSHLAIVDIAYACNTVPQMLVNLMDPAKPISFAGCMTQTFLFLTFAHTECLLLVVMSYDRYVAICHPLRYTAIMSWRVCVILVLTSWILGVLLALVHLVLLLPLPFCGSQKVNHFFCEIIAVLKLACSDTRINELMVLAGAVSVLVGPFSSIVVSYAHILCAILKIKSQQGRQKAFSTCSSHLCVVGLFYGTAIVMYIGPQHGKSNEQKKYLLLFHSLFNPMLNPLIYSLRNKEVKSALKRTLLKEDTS
Outline: as §1

UniProt Q8VGQ3 = target: T11, UniProt Q8VGQ3
T11 sequence (whole entry): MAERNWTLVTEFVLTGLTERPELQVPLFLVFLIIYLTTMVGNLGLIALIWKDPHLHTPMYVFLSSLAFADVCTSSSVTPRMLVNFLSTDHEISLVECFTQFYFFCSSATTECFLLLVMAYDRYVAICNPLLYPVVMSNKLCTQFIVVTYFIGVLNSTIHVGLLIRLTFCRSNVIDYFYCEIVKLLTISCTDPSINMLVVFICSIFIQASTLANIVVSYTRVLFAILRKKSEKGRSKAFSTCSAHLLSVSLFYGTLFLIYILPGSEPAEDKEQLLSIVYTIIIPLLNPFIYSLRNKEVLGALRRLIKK
Outline: as §1

UniProt Q8VGT4 = target: T12, UniProt Q8VGT4
T12 sequence (whole entry): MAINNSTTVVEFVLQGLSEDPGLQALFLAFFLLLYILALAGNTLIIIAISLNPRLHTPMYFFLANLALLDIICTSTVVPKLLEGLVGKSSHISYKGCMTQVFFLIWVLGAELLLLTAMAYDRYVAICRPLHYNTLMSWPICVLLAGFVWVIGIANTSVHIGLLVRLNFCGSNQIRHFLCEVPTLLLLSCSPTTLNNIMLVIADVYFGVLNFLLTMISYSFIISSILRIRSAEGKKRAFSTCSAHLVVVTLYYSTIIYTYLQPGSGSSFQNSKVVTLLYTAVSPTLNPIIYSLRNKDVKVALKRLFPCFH
Outline: as §1

UniProt Q8VGU3 = target: T13, UniProt Q8VGU3
T13 sequence (whole entry): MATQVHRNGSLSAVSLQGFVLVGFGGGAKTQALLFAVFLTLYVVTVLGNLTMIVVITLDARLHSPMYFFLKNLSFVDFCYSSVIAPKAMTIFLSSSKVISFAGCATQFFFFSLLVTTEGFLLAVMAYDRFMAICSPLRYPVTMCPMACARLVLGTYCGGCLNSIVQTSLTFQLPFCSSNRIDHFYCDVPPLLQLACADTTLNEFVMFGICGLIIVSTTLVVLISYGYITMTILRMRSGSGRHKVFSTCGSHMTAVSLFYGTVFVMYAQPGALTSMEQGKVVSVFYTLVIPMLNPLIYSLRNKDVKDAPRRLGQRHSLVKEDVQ
Outline: as §1

UniProt Q8VGV1 = target: T14, UniProt Q8VGV1
T14 sequence (whole entry): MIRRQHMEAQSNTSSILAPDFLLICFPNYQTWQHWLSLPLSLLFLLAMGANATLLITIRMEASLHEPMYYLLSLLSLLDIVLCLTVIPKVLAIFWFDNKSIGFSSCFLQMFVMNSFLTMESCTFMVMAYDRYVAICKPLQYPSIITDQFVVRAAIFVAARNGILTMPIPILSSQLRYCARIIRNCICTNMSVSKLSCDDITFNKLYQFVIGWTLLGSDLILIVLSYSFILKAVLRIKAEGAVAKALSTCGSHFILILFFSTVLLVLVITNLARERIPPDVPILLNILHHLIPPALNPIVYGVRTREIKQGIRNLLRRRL
Outline: as §1

UniProt Q8VGV7 = target: T15, UniProt Q8VGV7
T15 sequence (whole entry): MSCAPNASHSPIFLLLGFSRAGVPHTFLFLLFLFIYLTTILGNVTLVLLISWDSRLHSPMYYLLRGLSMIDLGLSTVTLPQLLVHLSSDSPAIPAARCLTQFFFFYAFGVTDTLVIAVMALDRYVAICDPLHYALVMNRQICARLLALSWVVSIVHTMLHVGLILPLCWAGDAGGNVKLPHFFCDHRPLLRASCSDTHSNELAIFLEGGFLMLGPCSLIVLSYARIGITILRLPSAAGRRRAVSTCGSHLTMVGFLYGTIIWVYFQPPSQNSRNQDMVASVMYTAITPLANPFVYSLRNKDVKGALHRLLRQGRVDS
Outline: as §1

UniProt Q8VGX3 = target: T16, UniProt Q8VGX3
T16 sequence (whole entry): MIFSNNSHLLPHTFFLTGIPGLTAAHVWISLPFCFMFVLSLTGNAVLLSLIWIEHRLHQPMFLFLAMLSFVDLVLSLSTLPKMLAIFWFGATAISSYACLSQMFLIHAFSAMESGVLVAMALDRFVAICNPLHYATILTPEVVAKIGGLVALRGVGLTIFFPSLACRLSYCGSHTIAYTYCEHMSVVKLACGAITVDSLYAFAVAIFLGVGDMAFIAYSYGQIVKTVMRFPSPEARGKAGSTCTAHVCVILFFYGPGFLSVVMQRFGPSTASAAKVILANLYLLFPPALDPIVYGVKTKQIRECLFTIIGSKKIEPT
Outline: as §1

UniProt Q8VGX5 = target: T17, UniProt Q8VGX5
T17 sequence (whole entry): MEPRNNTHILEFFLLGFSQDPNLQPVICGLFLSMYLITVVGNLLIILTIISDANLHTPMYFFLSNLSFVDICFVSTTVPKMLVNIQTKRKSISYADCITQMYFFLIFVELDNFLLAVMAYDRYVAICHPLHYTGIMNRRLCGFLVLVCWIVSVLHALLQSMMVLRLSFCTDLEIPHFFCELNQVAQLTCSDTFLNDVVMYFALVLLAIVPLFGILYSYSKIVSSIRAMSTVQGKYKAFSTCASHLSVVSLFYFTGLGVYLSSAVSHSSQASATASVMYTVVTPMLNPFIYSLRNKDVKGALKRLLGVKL
Outline: as §1

Measured: odorant receptor agonist call

CC12CCC(CC1=O)C2(C)C (centres undefined)
active: UniProt Q8VGD7 | UniProt Q8VGL0 | UniProt Q8VGT4 | UniProt Q8VGX5
inactive: all other assays above

CCCCCC=O
inactive: all assays above

CCCCCO
not listed: UniProt Q8VGJ3 | UniProt Q8VGU3 | UniProt Q8VGV7 | UniProt Q8VGX3
inactive: all other assays above

O=C(c1ccccc1)c1ccccc1
active: UniProt Q8VGJ1
inactive: all other assays above
